This note sets out measurements from ChEMBL document CHEMBL3091329, “Discovery of tetrahydroisoquinoline-based CXCR4 antagonists” (ACS Med Chem Lett, 2013).

The nature of data set [1]: Cytotoxicity against human MAGI-CCR5 cells assessed as cell viability after 2 to 6 days by MTS assay.
Data set [2] addresses T1, C-X-C chemokine receptor type 4 (Homo sapiens, UniProt P61073). Kind of data set: Antagonist activity at CXCR4 in human Chem-1 cells assessed as inhibition of SDF-1alpha-mediated calcium flux preincubated for 10 mins by FLIPR assay. The class given is functional, cell-based.
Data set [3] has as its target T1, C-X-C chemokine receptor type 4. Description: Ratio of IC50 for CXCR4 in human MAGI-CCR5 cells assessed as inhibition of HIV-1 3B entry to IC50 for CXCR4 in human Chem-1 cells assessed as inhibition of SDF-1alpha-mediated calcium flux. The class given is functional, cell-based. In a few lines:
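Two IC50s taken as a ratio. The first is from blockade of HIV-1 IIIB attachment in CCR5/CXCR4-expressing HeLaCD4-LTR-β-gal (MAGI) cells, with cytotoxicity (TC50) assessed alongside. The second is from inhibition of CXCL12-induced Ca2+ flux/release in Chem-1 cells. Each assay was run in duplicate.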

T1 sequence (P61073 whole entry): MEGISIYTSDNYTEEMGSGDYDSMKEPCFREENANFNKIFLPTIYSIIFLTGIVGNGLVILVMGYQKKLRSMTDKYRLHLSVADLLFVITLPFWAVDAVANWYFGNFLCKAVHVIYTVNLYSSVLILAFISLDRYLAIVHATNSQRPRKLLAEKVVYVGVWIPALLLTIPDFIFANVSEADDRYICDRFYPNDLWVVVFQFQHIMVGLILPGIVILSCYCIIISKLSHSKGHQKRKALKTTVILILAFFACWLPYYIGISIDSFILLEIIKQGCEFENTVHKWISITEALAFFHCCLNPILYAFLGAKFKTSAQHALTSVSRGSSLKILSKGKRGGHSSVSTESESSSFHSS

For `NCCCCN(C[C@@H]1CCc2ccccc2N1)[C@H]1CCCc2cccnc21`, the CC50 in data set [1] (magi-ccr5) is greater than 30000 nM.
Regarding `CC(=O)NCCCCN(C[C@H]1Cc2ccccc2CN1)[C@H]1CCCc2cccnc21`, in data set [2], the IC50 was determined as 4 nM. In addition, the CC50 in data set [1] (magi-ccr5) was greater than 10000 nM.
For `CN(C)C(=O)NCCCCN(C[C@H]1Cc2ccccc2CN1)[C@H]1CCCc2cccnc21`, in data set [2], the IC50 is 180 nM. Also, in data set [1] (magi-ccr5), the CC50 was greater than 10000 nM.
Take `CC(C)N1Cc2ccccc2C[C@@H]1CN(CCCCN)[C@H]1CCCc2cccnc21`: the IC50 in data set [2] came out at 140 nM. Further, the CC50 in data set [1] (MAGI-CCR5 cells) is greater than 10000 nM.
For the molecule `NCCCCN(C[C@@H]1NCCc2ccccc21)[C@H]1CCCc2cccnc21`, in data set [1] (magi-ccr5), the CC50 is greater than 30000 nM.
Take `NC(=O)NCCCCN(C[C@H]1Cc2ccccc2CN1)[C@H]1CCCc2cccnc21`: in data set [2], the IC50 was found to be 3 nM. Also, the CC50 in data set [1] (magi-ccr5) was greater than 10000 nM.
In the case of `CN(C)CCCCN(C[C@H]1Cc2ccccc2CN1)[C@H]1CCCc2cccnc21`, the Ratio IC50 in data set [3] stood at 2. In data set [2], the 50% inhibitory concentration (IC50) turned out to be 8 nM. In data set [1] (MAGI-CCR5 cells), the CC50 was greater than 10000 nM.
As to `CN1Cc2ccccc2C[C@@H]1CN(CCCCN)[C@H]1CCCc2cccnc21`, the IC50 in data set [2] amounted to 39 nM. In data set [1] (magi-ccr5), the CC50 was greater than 10000 nM.
As to `NCCCCN(C[C@H]1Cc2ccccc2CN1Cc1ccncc1)[C@H]1CCCc2cccnc21`, the IC50 in data set [2] was 660 nM. Moreover, the CC50 in data set [1] (MAGI-CCR5 cells) was greater than 10000 nM.
Take `NCCCCN(C[C@H]1Cc2ccccc2CN1CC(=O)N1CCOCC1)[C@H]1CCCc2cccnc21`: the IC50 in data set [2] is 570 nM. In data set [1] (magi-ccr5), the CC50 is greater than 10000 nM.
Regarding `NCCCCN(C[C@H]1Cc2ccccc2CN1Cc1cccnc1)[C@H]1CCCc2cccnc21`, the IC50 in data set [2] came to 350 nM. For the same molecule, the 50% cytotoxic concentration (CC50) in data set [1] (MAGI-CCR5 cells) is greater than 10000 nM.
With `CC(C)NCCCCN(C[C@H]1Cc2ccccc2CN1)[C@H]1CCCc2cccnc21`, the Ratio IC50 in data set [3] worked out at 2. The IC50 in data set [2] is 7 nM. Besides, in data set [1] (MAGI-CCR5 cells), the CC50 is greater than 10000 nM.
Turning to `NCCCCN(C[C@H]1CCc2ccccc2N1)[C@H]1CCCc2cccnc21`, the CC50 in data set [1] (magi-ccr5) is greater than 30000 nM.
In the case of `NCCCCN(C[C@H]1NCCc2ccccc21)[C@H]1CCCc2cccnc21`, the CC50 in data set [1] (magi-ccr5) is greater than 30000 nM.
Consider `NCCCCN(C[C@@H]1Cc2ccccc2CN1)[C@H]1CCCc2cccnc21`, for which, in data set [1] (MAGI-CCR5 cells), the CC50 was greater than 10000 nM.
On to `NCCCCN(C[C@H]1Cc2ccccc2CN1Cc1cocn1)[C@H]1CCCc2cccnc21`, for which, in data set [2], the IC50 turned out to be 490 nM. Besides, in data set [1] (magi-ccr5), the CC50 is greater than 10000 nM.
With `NCCCCN(C[C@H]1Cc2ccccc2CN1Cc1ccccn1)[C@H]1CCCc2cccnc21`, the IC50 in data set [2] was determined as 56 nM. The CC50 in data set [1] (MAGI-CCR5 cells) was greater than 10000 nM.
